Measurements from different studies.
Each line is one published result; the experiments were not run side by side.

| Structure (SMILES) | target or system | assay | test system | conditions | measurement | result |
| --- | --- | --- | --- | --- | --- | --- |
| CC(C)C[C@@H]1NC(=O)[C@H](CC(N)=O)NC(=O)[C@H](CCCNC(=N)N)NC(=O)[C@H]([C@@H](C)O)NC(=O)[C@@H]2CSSC[C@@H]3NC(=O)[C@H]([C@@H](C)O)NC(=O)CNC(=O)CNC(=O)[C@H](C(C)C)NC(=O)[C@@H]4CSSC[C@H](NC(=O)[C@H](CCCCN)NC(=O)[C@H](CSSC[C@H](NC(=O)[C@H](C(C)C)NC(=O)[C@@H]5CCCN5C(=O)[C@H](CC(C)C)NC1=O)C(=O)NCC(=O)N[C@@H](CCC(=O)O)C(=O)N[C@@H]([C@@H](C)O)C(=O)N4)NC(=O)CNC(=O)[C@@H]1CCCN1C(=O)[C@H]([C@@H](C)O)NC(=O)[C@H](CC(N)=O)NC3=O)C(=O)N[C@@H](CO)C(=O)N[C@@H](Cc1c[nH]c3ccccc13)C(=O)N1CCC[C@H]1C(=O)N[C@@H](C(C)C)C(=O)N2 | Sf9 | cell growth or viability, MTT | – | 24 h | IC50 | 1800 nM |
| C[N+]1=C2C=C(NCCc3ccc(O)cc3)C(=O)c3[nH]cc(c32)CC1 | Plasmodium falciparum | parasite growth, SYBR Green | 3D7 | blood stage | IC50 | 18.8 nM |
| O[C@@H](CN[C@@H](COCC1CC1)Cc1ccccc1)c1cc(Cl)cc2c1-c1ccc(Cl)cc1C2 | Plasmodium falciparum | parasite growth, SYBR Green | W2 | 48 h, drug-resistant strain, blood stage | IC50 | 5.4 nM |
| Cn1cc2c3c1C(=O)C(N)=CC3=NCC2 | Plasmodium falciparum | parasite growth, SYBR Green | 3D7 | blood stage | IC50 | 3300 nM |
| OC(c1cc(C(F)(F)F)nc2c(C(F)(F)F)cccc12)C1CCCCN1 (centres unmarked) | Plasmodium falciparum | parasite growth, SYBR Green | W2 | 48 h, drug-resistant strain, blood stage | IC50 | 20.7 nM |
| CC(C)C[C@@H]1NC(=O)[C@H](CC(N)=O)NC(=O)[C@H](CCCNC(=N)N)NC(=O)[C@H]([C@@H](C)O)NC(=O)[C@@H]2CSSC[C@@H]3NC(=O)[C@H]([C@@H](C)O)NC(=O)CNC(=O)CNC(=O)[C@H](C(C)C)NC(=O)[C@@H]4CSSC[C@H](NC(=O)[C@H]([C@@H](C)O)NC(=O)[C@H](CSSC[C@H](NC(=O)[C@H](C(C)C)NC(=O)[C@@H]5CCCN5C(=O)[C@H](CC(C)C)NC1=O)C(=O)NCC(=O)N[C@@H](CCC(=O)O)C(=O)N[C@@H]([C@@H](C)O)C(=O)N4)NC(=O)CNC(=O)[C@@H]1CCCN1C(=O)[C@H]([C@@H](C)O)NC(=O)[C@H](CC(N)=O)NC3=O)C(=O)N[C@@H](CO)C(=O)N[C@@H](Cc1c[nH]c3ccccc13)C(=O)N1CCC[C@H]1C(=O)N[C@@H](C(C)C)C(=O)N2 | Sf9 | cell growth or viability, MTT | – | 24 h | IC50 | 1800 nM |
| Cc1c2ccncc2c(C)c2c1[nH]c1ccccc12 | NCI-H460 | cell growth or viability, SRB | – | 72 h | GI50 | 4100 nM |
| CCCCCNCC(O)c1cc(Cl)cc2c1-c1ccc(Cl)cc1C2 (racemic) | Plasmodium falciparum | parasite growth, SYBR Green | W2 | 48 h, drug-resistant strain, blood stage | IC50 | 8.7 nM |
| Cn1cc2c3c1C(=O)C(NCCc1ccc(O)cc1)=CC3=[N+](C)CC2 | Plasmodium falciparum | parasite growth, SYBR Green | 3D7 | blood stage | IC50 | 43.7 nM |
| CC(C)C[C@@H]1NC(=O)CNC(=O)[C@H](CC(N)=O)NC(=O)[C@H](CCCNC(=N)N)NC(=O)[C@H]([C@@H](C)O)NC(=O)[C@@H]2CSSC[C@@H]3NC(=O)[C@H]([C@@H](C)O)NC(=O)CNC(=O)CNC(=O)[C@H](C(C)C)NC(=O)[C@@H]4CSSC[C@H](NC(=O)[C@H](CCCCN)NC(=O)[C@H](CSSC[C@H](NC(=O)[C@H](C(C)C)NC(=O)[C@@H]5CCCN5C1=O)C(=O)NCC(=O)N[C@@H](CCC(=O)O)C(=O)N[C@@H]([C@@H](C)O)C(=O)N4)NC(=O)CNC(=O)[C@@H]1CCCN1C(=O)[C@H]([C@@H](C)O)NC(=O)[C@H](CC(N)=O)NC3=O)C(=O)N[C@@H](CO)C(=O)N[C@@H](Cc1c[nH]c3ccccc13)C(=O)N1CCC[C@H]1C(=O)N[C@@H](C(C)C)C(=O)N2 | Sf9 | cell growth or viability, MTT | – | 24 h | IC50 | 2600 nM |
| N.N.[Cl][Pt][Cl] | NCI-H460 | cell growth or viability, MTT | – | – | IC50 | 7550 nM |
